Measured values taken from PubChem BioAssay AID1943 (The Scripps Research Institute Molecular Screening Center, 2009).
About 500 (31%) of roughly 1,600 compounds were called active.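 The calls were made as follows: active = inhibition above the mean of all tested compounds plus 3 SD, cutoff set per campaign (cut at about 36% in these data); inactive = the rest.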 These entries were drawn from the full list.

These compounds were tested on Hepatitis C virus NS3 helicase (assay: blockers of HCV NS3 DNA unwinding – biochemical, Cy5 molecular beacon fluorescence, triplicate, confirmation (AID 1943)). Conditions: at 10.9 µM, hits give high values.
Summary of the method: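 Material: HCV NS3 helicase; Also added: Quenchable beacon DNA duplex and ATP; Compound: single nominal final dose of 10.9 µM, DMSO vehicle; Timing: 0 and 60 min reads at 25 °C; Technique: Cy5 fluorescence quenching by beacon hairpin; Benchmarks: DMSO and thioflavine S wells; Replicates: each compound tested in triplicate.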

inhibition, inactive:
COc1ccc(OCC(=O)Nc2nnc(-c3ccco3)s2)cc1 -10.9%
CNS(=O)(=O)c1cccc(C(=O)NC2CCCc3ccccc32)c1 (centres undefined) -10.8%
Cc1nn2c(c1-c1ccccc1)N=C(c1ccco1)CC2c1ccccc1 (centres undefined) -12.4%
CCOc1ccc(C2C3=C(CCCC3=O)N(CC(=O)O)C3=C2C(=O)CCC3)cc1 -13.6%
COc1ccc(/C=C(\NC(=O)c2ccc(OCC(C)C)cc2)C(=O)OCc2ccco2)cc1 11.2%
Cc1[nH]n(C(N)=S)c(=O)c1N=Nc1ccc(Cl)cc1Cl 10.9%
CSc1c(SCc2ccccc2)cnn(Cc2ccccc2)c1=O -8.85%
O=c1nc2s/c(=C\c3ccco3)c(=O)n2nc1Cc1ccccc1 -17.8%
CC(=O)Nc1ccc(Nc2c3ccccc3nc3ccccc23)cc1 2.42%
COc1cccc(CNC(=O)c2nnn(CC(=O)Nc3cc(Cl)ccc3C)c2N)c1 3.98%
COc1cccc(C(=O)CC(=O)C(=O)Nc2ccc([N+](=O)[O-])cc2C)c1 16.8%
CS/C(=C\C(=O)c1ccco1)Nc1ccccc1Cl -6.86%
O=C(N/N=C/c1ccco1)c1csc2c1CCCC2 -9.79%
COc1ccccc1C1/C(=C(/O)c2ccc(OC(C)C)cc2)C(=O)C(=O)N1c1cc(C)on1 (centres undefined) -6.81%
Cc1ccc(OCC(=O)c2cc(C)n(Cc3ccco3)c2C)c([N+](=O)[O-])n1 -9.23%
O=c1c2c(-c3ccccc3)ccnc2[nH]n1-c1ccccc1 -13.5%
COc1ccccc1N1CCN(C(=O)CCS(=O)(=O)c2ccc3c(c2)NC(=O)C(C)S3)CC1 (centres undefined) -19.2%
COc1ccc(NC(=O)CSc2ccc(-c3ccco3)nn2)c(OC)c1 -10.9%
Cc1occc1C(=O)N/N=C/c1ccc(-c2cccc([N+](=O)[O-])c2)o1 -10.4%
NS(=O)(=O)c1ccc(-c2ccc(/C=C3\SC(=O)NC3=O)o2)cc1 -18.5%
CCOC(=O)c1nnn(-c2nc(OC)nc(N(C)C)n2)c1-c1ccccc1 -9.79%
COC(=O)COc1ccc2c(c1C)O/C(=C\c1ccco1)C2=O -7.55%
Cc1cccc(NC(=O)c2sc3nc4c(c(-c5ccco5)c3c2N)CCC4)c1 -20.1%
O=c1[nH]c(/C=C\c2cccc(C(F)(F)F)c2)nc(O)c1[N+](=O)[O-] -7.2%
Nc1ccc2nc3c(=O)[nH]c(=S)[nH]c3nc2c1 2.58%
N#C/C=C(/c1ccc(F)cc1)N1CCOCC1 -4.32%
Cc1ccc(S(=O)(=O)N/N=C\c2cc3c(cc2[N+](=O)[O-])OCO3)cc1 -12%
COc1cc(C2CC(=O)N3CN(Cc4ccccc4)CSC3=C2C#N)ccc1OCc1ccccc1 (centres undefined) 25%
O=C1C=CC(=O)N1c1ccc(N2CCCCC2)cc1 -18.6%
CS(=O)(=O)c1ccc2c(c1)SC1=NC(=O)/C(=C/c3ccco3)C(=N)N12 22.5%
COc1ccc(C)cc1-n1nnnc1SCC(=O)c1cc(C)n(Cc2ccco2)c1C 6.51%
O=C(N/N=C/c1ccc([N+](=O)[O-])o1)c1cn(-c2ccccc2)nc1-c1ccc(F)cc1 -4.3%
CN(C)c1ccc(N/C=C/C(=O)C(F)(F)F)cc1 2.03%
O=C(CCl)NNc1cccc(Cl)n1 -2.17%
CCSc1nsc(NC(=O)Nc2cccc(C(C)=O)c2)n1 -4.64%
O=C(c1cccc(-n2cccc2)c1)N1CCN(S(=O)(=O)c2ccc(F)cc2)CC1 -4.73%
Cc1ccccc1Nc1nnc(SCC(=O)c2cc3ccccc3o2)s1 -10.8%
CCOc1ccc(C(C(=O)NCCOC)N(CCOC)C(=O)CCC(=O)Nc2ccccn2)cc1 (centres undefined) -12.9%
Cc1ccc(C)c(-n2c(SCC(=O)O)nc3sc4c(c3c2=O)CCCC4)c1 22.2%
Cc1ccc(C2=N/C(=C\c3ccc(OS(=O)(=O)c4ccc(C)cc4)cc3)C(=O)O2)cc1 27.4%
Fc1ccc(-c2ccc(-c3nn4c(-c5ccco5)nnc4s3)o2)cc1 12%
Brc1ccccc1C1Nc2cccc3cccc(c23)N1 -7.38%
CC(=O)Oc1cccc(N2C(=O)CC(Nc3ccc(N4CCOCC4)cc3)C2=O)c1 (centres undefined) -24.2%
O=C1N/C(=C/c2cccn2-c2ccccc2)C(=O)N1c1cccc(Cl)c1 6.32%
Cc1ccc(C2Nc3cccc4cccc(c34)N2)cc1 -28.1%
S=C(NCCc1ccccc1)N1CCCCC1 -9.72%
CC(C)c1ccc(C2C(C(=O)c3ccco3)=C(O)C(=O)N2CC2CCCO2)cc1 (centres undefined) -11.7%
CCC1C/C(=C/c2cccs2)C(=O)/C(=C/c2cccs2)C1 (centres undefined) -12.8%
CCOC(=O)C1=C(O)/C(=C/c2cc(C)n(-c3ccccc3)c2C)N=C1C -7.36%

inhibition, active:
CC(Oc1ccccc1)C(=O)Nc1oc(-c2ccco2)c(-c2ccco2)c1C#N (centres undefined) 61.5%
CC1=NN(c2ccc(Cl)c(C(=O)O)c2)C(=O)/C1=C/c1ccc(-c2ccccc2[N+](=O)[O-])o1 73.3%
Cc1ccc(C(CC(=O)O)Nc2nc(N3CCCCC3)nc(N3CCCCC3)n2)cc1 (centres undefined) 79%
COc1ccc(/C=C/C(=O)c2cc(Br)ccc(=O)c2O)cc1 82.1%
Cc1ccc(/C=C/C(=O)Nc2ccc([N+](=O)[O-])c(NC(=O)/C=C/c3ccc(C)o3)c2)o1 62.1%
c1ccc(CSc2nnc(-c3ccco3)c(-c3ccco3)n2)cc1 67%
O=[N+]([O-])c1cc(Cl)cc(/C=N/NC(=S)Nc2cc(S(=O)(=O)N3CCOCC3)ccc2Cl)c1O 94.9%
O=C1NN(c2ccccc2)C(=O)/C1=C/c1ccc(-c2cccc(C(=O)O)c2)o1 54.1%
Cc1ccc(SC(CC(=O)c2ccc(C(C)(C)C)cc2)C(=O)O)cc1 (centres undefined) 74.6%
Cc1ccc(C(=O)O)cc1-c1ccc(/C=C2\SC(=O)N(CC(=O)Nc3ccc4c(c3)OCO4)C2=O)o1 63.1%
CCOC(=O)c1ccccc1N1C(=O)C2Sc3[nH]c(=O)sc3C(/C=C/c3ccccc3)C2C1=O (centres undefined) 44.1%
COc1cc(C2C(C(=O)c3ccco3)=C(O)C(=O)N2c2cc(C)on2)ccc1OCc1ccccc1 (centres undefined) 110%
CCOC(=O)c1c(-c2ccccc2)oc2cc(Br)c(O)c(C=O)c12 36.3%
COc1ccc(/C=C2\SC(=S)N(CCC(=O)Nc3cccc(C(=O)O)c3)C2=O)cc1OC 52.9%
CC(C)c1ccc(Nc2nnc(SCC(=O)c3nnc(-c4ccccc4)o3)s2)cc1 89.1%
Cc1cc(O)c(C(=O)/C=C/c2c(F)c(F)c(F)c(F)c2F)c(=O)o1 69.6%
Cc1cc(C)c2nc(-c3ccco3)cc(C(=O)O)c2c1 79.1%
O=C(CCCN1C(=O)/C(=C\c2ccco2)SC1=S)Nc1cccc2ccccc12 73.3%
CCN(CC)CCOc1ccc2c(c1)C(=NNC(=O)c1ccccn1)c1cc(OCCN(CC)CC)ccc1-2 37.9%
CC(=O)C1=C(O)C(=O)N(c2ccc(Br)cc2)C1c1ccc([N+](=O)[O-])cc1 (centres undefined) 46.5%
Cc1ccc(S(=O)(=O)NCCC(c2ccccc2)c2ccccc2)cc1C(=O)O 55.2%
COc1cc(/C=C2/C(=O)NN(c3cccc(Cl)c3)C2=O)cc(Br)c1O 57.7%
Clc1ccccc1CSc1nnc(-c2ccco2)c(-c2ccco2)n1 72%
Cc1ccc(-c2nn(-c3ccccc3)cc2/C=C2\SC(=S)N(CCCCCC(=O)O)C2=O)o1 84.6%
COCCNC(=O)Nc1ccc2nc(-c3ccco3)c(-c3ccco3)nc2c1 43.5%
